Results: ChEMBL document CHEMBL1132613 (J Med Chem, 1999)
Several values for one entry are separate records, joined by “and”; a condition that tells them apart may be missing. Equal entries are not always repeated.

Columns and labels:
[1] = system: Rattus norvegicus; test: Percentage of animals emitting >80% of lever presses in rats at a compound dose of 0.28 uM/Kg; type: functional
Summary of the method: (§1)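 Male Sprague–Dawley rats (200–220 g) in a two-lever, FR50 food-reinforced task. Rats were trained to discriminate saline from LSD tartrate (0.08 mg/kg), DOI HCl (0.4 mg/kg) or LY293284 (0.025 mg/kg) in 15-min sessions. %SDL is the share of rats making over 80% of presses on the drug lever. %D is the share failing to make 50 presses within 15 min. ED50 by Litchfield–Wilcoxon log-probit.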

[2] = system: Rattus norvegicus; test: Percentage of animals emitting >80% of lever presses in rats at a compound dose of 0.56 uM/Kg; type: functional; summary of the method: as §1
[3] = target: 5-hydroxytryptamine receptor 2A (Rattus norvegicus) (UniProt P14842); test: Efficacy against 5-hydroxytryptamine 2A receptor; type: functional
[4] = system: Rattus norvegicus; test: Percentage of animals failing to emit 50 lever presses within 15 min in rats at a compound dose of 0.2 mg/kg; type: functional
Summary of the method: (§2)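 Two-lever drug discrimination in male Sprague–Dawley rats (200–220 g at start), trained against saline on LSD tartrate (0.08 mg/kg), DOI HCl (0.4 mg/kg) or LY293284 (0.025 mg/kg). FR50 food-pellet reinforcement, levers counterbalanced, 15-min sessions at 22–24 °C. %D is the share of tested rats not completing 50 lever presses within 15 min.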

[5] = system: Rattus norvegicus; test: Percentage of animals failing to emit 50 lever presses within 15 min in rats at a compound dose of 0.1 mg/kg; type: functional; summary of the method: as §2
[6] = system: Rattus norvegicus; test: Percentage of animals failing to emit 50 lever presses within 15 min in rats at a compound dose of 0.4 mg/kg; type: functional; summary of the method: as §2
[7] = system: Rattus norvegicus; test: Percentage of animals emitting >80% of lever presses in rats at a compound dose of 1.12 uM/Kg; type: functional; summary of the method: as §1
[8] = target: 5-hydroxytryptamine receptor 2A (Homo sapiens, UniProt P28223); test: Compound was tested for the displacement of [125I]DOI from cloned human 5-hydroxytryptamine 2A receptor
Summary of the method: (§3)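 Membranes from AV12 hamster fibroblasts stably expressing human 5-HT2A or 5-HT2C. [125I]DOI was about 0.07–0.15 nM final. Buffer was 50 mM Tris-HCl pH 7.4 with 10 μM pargyline, 9.75 mM MgCl2, 0.5 mM Na2-EDTA and 0.1% Na ascorbate. Incubation was 30 min at 37 °C with about 40 μg protein (2A) or 30 μg (2C). Nonspecific binding used 1 μM ketanserin (2A) or 10 μM mianserin (2C). Read by gamma counting; sigmoid nonlinear regression.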

[9] = system: Rattus norvegicus; test: Percentage of animals emitting >80% of lever presses in LSD trained rats at a compound dose of 6.32 uM/Kg; type: functional; summary of the method: as §1
[10] = system: Rattus norvegicus; test: Percentage of animals failing to emit 50 lever presses within 15 min in […] trained rats at a compound dose of 4 mg/kg; type: functional; summary of the method: as §2
[11] = system: Rattus norvegicus; test: Percentage of animals emitting >80% of lever presses in DOI trained rats at a compound dose of 12.6 uM/Kg; type: functional; summary of the method: as §1
[12] = system: Rattus norvegicus; test: Percentage of animals failing to emit 50 lever presses within 15 min in LSD trained rats at a compound dose of 4.0 mg/kg; type: functional; summary of the method: as §2
[13] = system: Rattus norvegicus; test: Percentage of animals emitting >80% of lever presses in LSD trained rats at a compound dose of 50.6 uM/Kg; type: functional; summary of the method: as §1
[14] = system: Rattus norvegicus; test: Percentage of animals failing to emit 50 lever presses within 15 min in […] trained rats at a compound dose of 16 mg/kg; type: functional; summary of the method: as §2
[15] = system: Rattus norvegicus; test: Percentage of animals failing to emit 50 lever presses within 15 min in LSD trained rats at a compound dose of 2.0 mg/kg; type: functional; summary of the method: as §1
[16] = system: Rattus norvegicus; test: Percentage of animals failing to emit 50 lever presses within 15 min in DOI trained rats at a compound dose of 8 mg/kg; type: functional; summary of the method: as §1
[17] = system: Rattus norvegicus; test: Percentage of animals failing to emit 50 lever presses within 15 min in DOI trained rats at a compound dose of 16 mg/kg; type: functional; summary of the method: as §1
[18] = system: Rattus norvegicus; test: Percentage of animals failing to emit 50 lever presses within 15 min in […] trained rats at a compound dose of 8 mg/kg; type: functional; summary of the method: as §2
[19] = system: Rattus norvegicus; test: Percentage of animals emitting >80% of lever presses in […] trained rats at a compound dose of 12.6 uM/Kg; type: functional; summary of the method: as §1
[20] = system: Rattus norvegicus; test: Percentage of animals emitting >80% of lever presses in DOI trained rats at a compound dose of 50.6 uM/Kg; type: functional; summary of the method: as §1
[21] = system: Rattus norvegicus; test: Percentage of animals emitting >80% of lever presses in LSD trained rats at a compound dose of 12.6 uM/Kg; type: functional; summary of the method: as §1
[22] = system: Rattus norvegicus; test: Percentage of animals emitting >80% of lever presses in […] trained rats at a compound dose of 25.3 uM/Kg; type: functional; summary of the method: as §1
[23] = system: Rattus norvegicus; test: Percentage of animals emitting >80% of lever presses in […] trained rats at a compound dose of 50.6 uM/Kg; type: functional; summary of the method: as §1
[24] = system: Rattus norvegicus; test: Percentage of animals emitting >80% of lever presses in DOI trained rats at a compound dose of 25.3 uM/Kg; type: functional; summary of the method: as §1
[25] = target: 5-hydroxytryptamine receptor 2B (Homo sapiens, UniProt P41595); test: Compound was tested for the displacement of [3H]5-HT from cloned human 5-hydroxytryptamine 2B receptor
Summary of the method: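 Membranes from AV12 cells stably expressing human 5-HT2B, 100–150 μg protein. [3H]-5-HT was about 2 nM (1.7–2.5 nM) final. Buffer was 50 mM Tris pH 7.4 with 3 mM CaCl2, 10 μM pargyline and 0.1% ascorbic acid. Drug dilutions spanned 6 log units. Incubation was 15 min at 37 °C. Nonspecific binding used 10 μM 5-HT or 1-NP. PEI-soaked GF/B filtration, scintillation counting, triplicate, sigmoid nonlinear regression.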

[26] = system: Rattus norvegicus; test: Percentage of animals failing to emit 50 lever presses within 15 min in LSD trained rats at a compound dose of 16 mg/kg; type: functional; summary of the method: as §1
[27] = system: Rattus norvegicus; test: Percentage of animals failing to emit 50 lever presses within 15 min in […] trained rats at a compound dose of 2 mg/kg; type: functional; summary of the method: as §2
[28] = system: Rattus norvegicus; test: Percentage of animals failing to emit 50 lever presses within 15 min in LSD trained rats at a compound dose of 8.0 mg/kg; type: functional; summary of the method: as §2
[29] = target: T1, 5-hydroxytryptamine receptor 2C (Homo sapiens, UniProt P28335); test: Compound was tested for the displacement of [125I]DOI from cloned human 5-hydroxytryptamine 2C receptor; summary of the method: as §3
T1 sequence (P28335 whole entry): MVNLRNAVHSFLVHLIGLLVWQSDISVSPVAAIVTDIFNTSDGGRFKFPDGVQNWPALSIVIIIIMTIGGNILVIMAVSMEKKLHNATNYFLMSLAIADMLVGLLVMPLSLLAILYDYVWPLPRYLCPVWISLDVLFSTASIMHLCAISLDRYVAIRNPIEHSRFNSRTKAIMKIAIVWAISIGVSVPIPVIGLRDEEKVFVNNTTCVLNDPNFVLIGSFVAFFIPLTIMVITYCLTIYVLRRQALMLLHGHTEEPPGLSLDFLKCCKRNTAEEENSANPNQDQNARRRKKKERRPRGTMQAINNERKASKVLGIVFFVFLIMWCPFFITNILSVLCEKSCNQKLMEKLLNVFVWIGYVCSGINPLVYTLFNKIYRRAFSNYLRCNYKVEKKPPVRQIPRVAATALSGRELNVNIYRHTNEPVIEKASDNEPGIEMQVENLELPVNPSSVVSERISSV

[30] = system: Rattus norvegicus; test: Percentage of animals failing to emit 50 lever presses within 15 min in DOI trained rats at a compound dose of 4 mg/kg; type: functional; summary of the method: as §1
[31] = system: Rattus norvegicus; test: Percentage of animals emitting >80% of lever presses in LSD trained rats at a compound dose of 25.3 uM/Kg; type: functional; summary of the method: as §1
[32] = target: T2, 5-hydroxytryptamine receptor 1A (Rattus norvegicus, UniProt P19327); test: Compound was tested for the displacement of [3H]-8-OH- DPAT from rat brain 5-hydroxytryptamine 1A receptor
T2 sequence (P19327 whole entry): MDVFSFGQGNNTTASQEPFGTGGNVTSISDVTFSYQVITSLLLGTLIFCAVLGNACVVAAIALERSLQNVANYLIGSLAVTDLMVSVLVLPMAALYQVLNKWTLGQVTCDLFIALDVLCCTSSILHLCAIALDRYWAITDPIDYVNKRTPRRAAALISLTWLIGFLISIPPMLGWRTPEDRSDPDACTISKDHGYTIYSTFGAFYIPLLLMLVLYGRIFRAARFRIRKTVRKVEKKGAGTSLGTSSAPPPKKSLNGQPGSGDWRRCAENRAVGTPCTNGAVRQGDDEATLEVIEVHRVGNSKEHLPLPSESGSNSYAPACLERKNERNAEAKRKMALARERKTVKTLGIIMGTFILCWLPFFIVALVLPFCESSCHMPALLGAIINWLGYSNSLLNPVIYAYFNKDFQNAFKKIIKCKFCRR
Summary of the method: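 Pooled rat hippocampal membranes were preincubated at 37 °C. Buffer was 50 mM Tris HCl pH 7.4 with 0.5 mM Na2EDTA, 10 mM MgCl2, 0.1% Na ascorbate and pargyline. 200–400 μg protein was incubated with [3H]-8-OH-DPAT for 15 min at 37 °C, then GF/C filtered and scintillation counted. Nonspecific binding was defined with 10 μM 5-HT. Triplicate tubes.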

[33] = system: Rattus norvegicus; test: Percentage of animals emitting >80% of lever presses in […] trained rats at a compound dose of 6.32 uM/Kg; type: functional; summary of the method: as §1

Sequence of 5-hydroxytryptamine receptor 2A (Rattus norvegicus) (P14842 whole entry): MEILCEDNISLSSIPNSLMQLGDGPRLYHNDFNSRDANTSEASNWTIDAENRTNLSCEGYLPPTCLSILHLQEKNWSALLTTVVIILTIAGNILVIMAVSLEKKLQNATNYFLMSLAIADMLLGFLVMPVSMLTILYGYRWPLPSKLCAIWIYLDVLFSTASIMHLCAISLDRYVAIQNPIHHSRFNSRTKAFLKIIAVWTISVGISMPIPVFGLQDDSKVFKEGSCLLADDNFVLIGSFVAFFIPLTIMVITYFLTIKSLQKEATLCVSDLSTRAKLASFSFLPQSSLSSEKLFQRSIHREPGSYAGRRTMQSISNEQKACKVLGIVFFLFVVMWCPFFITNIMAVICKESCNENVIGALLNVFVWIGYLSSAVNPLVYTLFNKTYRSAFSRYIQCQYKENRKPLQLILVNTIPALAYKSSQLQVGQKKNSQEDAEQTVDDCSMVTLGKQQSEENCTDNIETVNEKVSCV
Sequence of 5-hydroxytryptamine receptor 2B (P41595 whole entry): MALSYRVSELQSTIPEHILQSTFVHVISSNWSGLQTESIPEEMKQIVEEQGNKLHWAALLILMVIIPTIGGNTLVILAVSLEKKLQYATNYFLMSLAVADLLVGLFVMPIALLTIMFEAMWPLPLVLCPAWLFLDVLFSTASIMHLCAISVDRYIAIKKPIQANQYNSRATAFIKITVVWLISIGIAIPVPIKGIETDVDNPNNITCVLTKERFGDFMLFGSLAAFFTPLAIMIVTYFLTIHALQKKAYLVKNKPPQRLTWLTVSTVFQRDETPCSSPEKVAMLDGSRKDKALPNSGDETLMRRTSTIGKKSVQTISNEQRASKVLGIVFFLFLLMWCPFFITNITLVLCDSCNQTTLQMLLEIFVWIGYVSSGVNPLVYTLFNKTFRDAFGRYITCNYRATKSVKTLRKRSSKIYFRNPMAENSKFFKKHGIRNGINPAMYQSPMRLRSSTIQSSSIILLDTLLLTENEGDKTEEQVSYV
Sequence of 5-hydroxytryptamine receptor 2A (P28223 whole entry): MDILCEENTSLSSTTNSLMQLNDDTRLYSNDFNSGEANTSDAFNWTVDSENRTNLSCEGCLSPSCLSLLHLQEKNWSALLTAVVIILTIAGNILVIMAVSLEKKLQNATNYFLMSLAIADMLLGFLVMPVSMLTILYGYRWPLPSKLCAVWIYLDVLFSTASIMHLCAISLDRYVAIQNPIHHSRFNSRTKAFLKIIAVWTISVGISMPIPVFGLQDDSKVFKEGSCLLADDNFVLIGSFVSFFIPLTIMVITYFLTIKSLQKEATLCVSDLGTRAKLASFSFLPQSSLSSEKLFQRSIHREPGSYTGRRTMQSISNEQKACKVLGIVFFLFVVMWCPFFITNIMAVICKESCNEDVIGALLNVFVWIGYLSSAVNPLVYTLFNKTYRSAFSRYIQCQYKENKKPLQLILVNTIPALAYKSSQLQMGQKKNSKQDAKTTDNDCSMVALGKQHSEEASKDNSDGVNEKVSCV

COc1cc(CC(C)N)c(OC)cc1I (stereo not drawn)
SDL [1]: 56% | SDL [2]: 89% | ED50 [3]: 0.3 µmol.kg-1 and 0.11 mg/kg | D [4]: 10% | D [5]: 0% | D [6]: 0% | SDL [7]: 100%

CN(C)CCc1c[nH]c2ccsc12
Ki [8]: 276 nM | SDL [9]: 0% | D [10]: 30% | SDL [11]: 37.5% | D [12]: 22% | SDL [13]: 0% | D [14]: 0% | D [15]: 25% | D [16]: 78% | D [17]: 62.5% | D [18]: 22% | SDL [19]: 57% | SDL [20]: 0% | SDL [21]: 43% | SDL [22]: 71% | SDL [23]: 83% | SDL [24]: 0% | Ki [25]: 214 nM | D [26]: 62.5% | D [27]: 8% | D [28]: 36% | Ki [29]: 64 nM | D [30]: 11% | SDL [31]: 12.5% | Ki [32]: 76 nM | SDL [33]: 50%
